In ChEMBL document CHEMBL1131041 (J Med Chem, 1998):

What was measured:
[1] = target: Delta-type opioid receptor (Mus musculus) (UniProt P32300); experiment: Displacement of DPDPE from Opioid receptor delta 1 of mouse vas deferens (MVD)smooth muscle
Procedure, shortened: (§1)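 Mouse vas deferens (male ICR, 25–40 g) in Mg-free oxygenated Krebs at 37 °C, 0.5 g tension; transmural 0.1 Hz, 2-ms pulses, supramaximal voltage. Control DPDPE curve first; then 1 μM compound 30 min, 30 min wash, cumulative DPDPE curve (3-min steps) repeated. IC50 ratio = shifted/control IC50; Ke = [antagonist]/(ratio − 1); n ≥ 3.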

[2] = target: T1, Delta-type opioid receptor (Rattus norvegicus, UniProt P33533); experiment: Displacement of [3H]DADLE from morphine-sensitive Opioid receptor delta 1 (presence of 300 nM DELT-II) of rat brain membranes; format: cell membranes, Membrane
T1 sequence (P33533 whole entry): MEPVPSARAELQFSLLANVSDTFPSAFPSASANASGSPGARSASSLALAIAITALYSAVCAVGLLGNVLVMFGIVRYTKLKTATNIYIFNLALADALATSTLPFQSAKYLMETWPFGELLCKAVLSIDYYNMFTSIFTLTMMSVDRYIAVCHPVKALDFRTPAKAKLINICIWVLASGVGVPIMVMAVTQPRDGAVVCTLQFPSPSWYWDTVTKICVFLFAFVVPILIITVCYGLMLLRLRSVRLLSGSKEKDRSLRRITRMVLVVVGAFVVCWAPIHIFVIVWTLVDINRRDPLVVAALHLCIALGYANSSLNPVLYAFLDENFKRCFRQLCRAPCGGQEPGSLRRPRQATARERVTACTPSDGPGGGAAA
Procedure, shortened: (§2)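 Rat brain membranes pretreated with (+)-trans-[…], labelled with 2.0 nM [3H]DADLE, plus 50 nM morphine (δcx-2) or 300 nM DELT-II (δcx-1). Incubation 4–6 h at 25 °C in 10 mM Tris-HCl pH 7.4 with 100 mM NaCl, 3 mM MnCl2, 2 μM GTP, 5 mM 2-mercaptoethanol and protease inhibitors. 8–10 concentrations, twice.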

[3] = target: Opioid receptors; mu & delta (Rattus norvegicus) (UniProt P33533+P33535); experiment: Relative affinity for mu and delta receptors in rat brain membranes; format: cell membranes
Opioid receptors; mu & delta (Rattus norvegicus), sequence (P33533 whole entry, looked up): as the sequence (P33533 whole entry) above
Opioid receptors; mu & delta (Rattus norvegicus), sequence (P33535 whole entry, looked up): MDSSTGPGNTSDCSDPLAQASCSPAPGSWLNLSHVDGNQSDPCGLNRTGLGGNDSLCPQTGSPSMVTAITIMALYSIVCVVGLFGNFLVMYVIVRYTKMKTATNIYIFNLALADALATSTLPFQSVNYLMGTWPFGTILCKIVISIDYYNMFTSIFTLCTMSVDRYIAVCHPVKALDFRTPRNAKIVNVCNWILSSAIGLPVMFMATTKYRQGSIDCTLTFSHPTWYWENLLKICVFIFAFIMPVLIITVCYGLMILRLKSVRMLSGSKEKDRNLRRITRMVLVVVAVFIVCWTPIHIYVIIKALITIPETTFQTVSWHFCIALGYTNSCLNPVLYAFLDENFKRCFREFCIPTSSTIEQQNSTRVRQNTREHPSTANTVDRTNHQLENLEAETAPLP

Mu-type opioid receptor = Mu-type opioid receptor (Rattus norvegicus, UniProt P33535); experiment: Displacement of [3H]DAMGO from Opioid receptor mu 1 of rat brain membranes; format: cell membranes, Membrane
Mu-type opioid receptor, sequence (P33535 whole entry): as the sequence (P33535 whole entry, looked up) above
Procedure, shortened: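 Rat brain membranes labelled with [3H]DAMGO. Incubation 4 h at 25 °C in 50 mM Tris-HCl pH 7.4 with protease inhibitor cocktail. Nonspecific binding defined with 20 μM levallorphan. 8–10 test concentrations, run twice; IC50 and slope factor derived.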

Cavia porcellus [4] = species: Cavia porcellus; experiment: (§3) Partial agonist activity expressed as inhibition of contraction of guinea pig ileal longitudinal muscle myenteric plexus (GPI) at 1 uM conc.; format: functional, organism-based; settings: Muscle tissue
Procedure, shortened: (§4)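 Agonist action on electrically driven tissues at 37 °C: GPI (1 g tension, 0.4-ms pulses) and Mg-free MVD (0.5 g, 2-ms pulses), 0.1 Hz. Percent inhibition of contraction height read 10 min after 1 μM compound; for stronger agonists, IC50 from concentration–response curves (2–4 tissues, nonlinear least squares). Selectivity = GPI IC50/MVD IC50.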

Mus musculus [5] = species: Mus musculus; experiment: (§5) Partial agonist activity expressed as inhibition of contraction of mouse vas deferens (MVD) smooth muscle at 1 uM conc.; format: functional, organism-based; settings: Muscle tissue; procedure, shortened: as §4
[6] = target: T2, Kappa-type opioid receptor (Cavia porcellus, UniProt P41144); experiment: Displacement of [3H]U-69593 from Opioid receptor kappa 1 of guinea pig brain membranes (pretreated with BIT and FIT to block mu and delta sites)
T2 sequence (P41144 whole entry): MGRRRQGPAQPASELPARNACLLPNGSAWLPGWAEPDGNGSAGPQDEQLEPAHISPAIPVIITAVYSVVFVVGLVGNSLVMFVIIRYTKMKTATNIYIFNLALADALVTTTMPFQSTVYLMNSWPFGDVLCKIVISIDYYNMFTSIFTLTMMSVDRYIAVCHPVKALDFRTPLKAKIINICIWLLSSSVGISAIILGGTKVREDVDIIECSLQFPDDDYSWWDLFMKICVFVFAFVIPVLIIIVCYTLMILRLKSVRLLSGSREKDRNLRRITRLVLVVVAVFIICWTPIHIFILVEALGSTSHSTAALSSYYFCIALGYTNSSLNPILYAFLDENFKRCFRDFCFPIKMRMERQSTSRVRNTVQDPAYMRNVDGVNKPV
Procedure, shortened: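 Guinea pig brain membranes pretreated with BIT and FIT, labelled with [3H]U69,593. Incubation 4–6 h at 25 °C in 50 mM Tris-HCl pH 7.4 with protease inhibitors and 1 μg/mL captopril. Nonspecific binding with 1 μM U69,593. 8–10 concentrations, twice.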

[7] = target: Delta-type opioid receptor (Mus musculus) (UniProt P32300); experiment: Displacement of DPDPE from Opioid receptor delta 1 of mouse vas deferens (MVD) smooth muscle; procedure, shortened: as §1
[8] = target: T2, Kappa-type opioid receptor; experiment: Displacement of [125I]OXY from Opioid receptor kappa 2b of guinea pig brain membranes (pretreated with BIT(mu) and FIT(delta) and in the presence of (-)U50,488)
Procedure, shortened: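 Guinea pig brain membranes depleted of μ/δ sites by BIT and FIT, labelled with 0.01 nM [125I]IOXY in presence of 5 μM (−)U50,488. Incubation 4–6 h at 4 °C in 50 mM Tris-HCl pH 7.4 with 10 mM NaCl, protease inhibitors and 1 μg/mL captopril.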

[9] = target: T1, Delta-type opioid receptor; experiment: Displacement of [3H]DADLE from Opioid receptor delta 1 of rat brain membranes (DAMGO quenching mu receptor); format: cell membranes, Membrane
Procedure, shortened: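 Rat brain membranes labelled with [3H]DADLE. Incubation 3–4 h at 25 °C in 10 mM Tris-HCl pH 7.4 with 100 mM choline chloride, 3 mM MnCl2, 100 nM DAMGO (μ block) and protease inhibitors. Levallorphan 20 μM for nonspecific binding. 8–10 concentrations, duplicate runs.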

[10] = target: T1, Delta-type opioid receptor; experiment: Displacement of [3H]DADLE from morphine-insensitive Opioid receptor delta 1 (presence of 50 nM morphine) of rat brain membranes; format: cell membranes, Membrane; procedure, shortened: as §2
[11] = target: Opioid receptors; mu & delta (Homo sapiens) (UniProt P41143+P35372); experiment: IC50 selectivity for mu receptor of guinea pig Ileum (GPI) and delta receptor of delta opioid receptor of mouse vas deferens (MVD) smooth muscle preparation; format: tissue-based; procedure, shortened: as §4
Opioid receptors; mu & delta (Homo sapiens), sequence (P35372 whole entry, looked up): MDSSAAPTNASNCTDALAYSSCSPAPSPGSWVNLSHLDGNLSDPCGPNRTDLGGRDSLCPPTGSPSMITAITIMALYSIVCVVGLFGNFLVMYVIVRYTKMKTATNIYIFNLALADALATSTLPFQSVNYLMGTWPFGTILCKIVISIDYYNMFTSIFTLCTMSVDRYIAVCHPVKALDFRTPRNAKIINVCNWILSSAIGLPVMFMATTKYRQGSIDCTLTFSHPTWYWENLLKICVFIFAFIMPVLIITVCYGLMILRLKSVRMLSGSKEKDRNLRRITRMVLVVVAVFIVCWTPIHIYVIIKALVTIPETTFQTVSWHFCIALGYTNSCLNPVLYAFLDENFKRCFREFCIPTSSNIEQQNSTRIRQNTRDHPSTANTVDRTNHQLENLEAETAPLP
Opioid receptors; mu & delta (Homo sapiens), sequence (P41143 whole entry, looked up): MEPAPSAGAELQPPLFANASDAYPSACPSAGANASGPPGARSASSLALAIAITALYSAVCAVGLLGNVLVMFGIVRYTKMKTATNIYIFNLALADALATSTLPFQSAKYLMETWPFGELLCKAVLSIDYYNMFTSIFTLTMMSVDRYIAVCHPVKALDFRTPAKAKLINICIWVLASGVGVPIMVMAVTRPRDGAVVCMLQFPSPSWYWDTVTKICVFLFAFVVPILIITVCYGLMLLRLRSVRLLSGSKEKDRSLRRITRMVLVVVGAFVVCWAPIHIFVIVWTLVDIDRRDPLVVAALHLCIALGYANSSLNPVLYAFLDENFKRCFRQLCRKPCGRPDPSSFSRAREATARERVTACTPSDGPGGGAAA

[12] = Relative affinity for guinea pig kappa1 and rat delta receptors
Mus musculus [13] = species: Mus musculus; experiment: as §5; format: functional, Muscle tissue; procedure, shortened: as §4
Cavia porcellus [14] = species: Cavia porcellus; experiment: as §3; format: functional, Muscle tissue; procedure, shortened: as §4
Cavia porcellus [15] = species: Cavia porcellus; experiment: Binding affinity of compound was measured on electrically stimulated guinea pig ileal longitudinal muscle myenteric plexus (GPI) preparation using PL017 as standard antagonist; format: functional; settings: Muscle tissue
Procedure, shortened: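 Electrically stimulated guinea pig ileum longitudinal muscle–myenteric plexus (male Hartley, 250–500 g) in oxygenated Krebs at 37 °C, 1 g tension; 0.1 Hz, 0.4-ms pulses. Tissue preincubated 30 min with 1 μM compound, washed 30 min, then cumulative PL-017 curve repeated. Ke = [antagonist]/(IC50 ratio − 1); n ≥ 3.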

[16] = Selectivity for mu receptor of guinea pig Ileum (GPI) and delta receptor of delta opioid receptor of mouse vas deferens (MVD) smooth muscle preparation; format: tissue-based
[17] = target: Mu-type opioid receptor (Mus musculus) (UniProt P42866); experiment: Compound was tested for antagonist activity against Opioid receptor mu 1 on electrically stimulated guinea pig ileal longitudinal muscle myenteric plexus (GPI) using PL017 as antagonist ligand. IC50 ratio = IC50(agonist)/IC50 (control); format: functional; settings: Cavia porcellus; target entry is the homologue from another species
Mu-type opioid receptor (Mus musculus), sequence (P42866 whole entry): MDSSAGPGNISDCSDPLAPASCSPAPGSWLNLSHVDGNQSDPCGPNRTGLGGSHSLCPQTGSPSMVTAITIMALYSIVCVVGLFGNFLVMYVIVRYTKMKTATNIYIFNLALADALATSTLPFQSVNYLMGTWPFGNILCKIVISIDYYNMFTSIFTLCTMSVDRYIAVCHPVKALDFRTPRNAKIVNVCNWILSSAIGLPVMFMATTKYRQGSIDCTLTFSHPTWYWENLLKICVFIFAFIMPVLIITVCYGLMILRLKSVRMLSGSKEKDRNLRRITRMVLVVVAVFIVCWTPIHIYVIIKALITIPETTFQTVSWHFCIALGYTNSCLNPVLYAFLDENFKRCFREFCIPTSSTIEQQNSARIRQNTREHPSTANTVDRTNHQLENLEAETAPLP
Procedure, shortened: (§6)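 Guinea pig ileum longitudinal muscle–myenteric plexus (male Hartley, 250–500 g) in oxygenated Krebs at 37 °C, 1 g tension; 0.1 Hz, 0.4-ms pulses, supramaximal voltage. Control PL-017 curve first; 1 μM compound 30 min, 30 min wash, cumulative PL-017 curve repeated. IC50 ratio = antagonized/unantagonized IC50; n ≥ 3.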

[18] = target: Mu-type opioid receptor (Mus musculus) (UniProt P42866); experiment: Compound was tested for antagonist activity against dOpioid receptor mu 1 on electrically stimulated guinea pig ileal longitudinal muscle myenteric plexus (GPI) using PL017as standard antagonist; e denotes 'the agonist effects precluded the determination of antagonist effects'; format: functional; settings: Cavia porcellus; filed as agonist; target entry is the homologue from another species; procedure, shortened: as §6
[19] = target: Delta-type opioid receptor (Mus musculus) (UniProt P32300); experiment: Compound was tested for antagonist activity against Opioid receptor delta 1 on mouse vas deferens (MVD) smooth muscle preparation using DPDPE as antagonist ligand; e denotes the agonist effects precluded the determination of antagonist effects; format: functional; settings: filed as agonist; procedure, shortened: as §1
Mus musculus [20] = species: Mus musculus; settings: Muscle tissue
[21] = target: Delta-type opioid receptor (Mus musculus) (UniProt P32300)

Delta-type opioid receptor (Mus musculus), sequence (P32300 whole entry): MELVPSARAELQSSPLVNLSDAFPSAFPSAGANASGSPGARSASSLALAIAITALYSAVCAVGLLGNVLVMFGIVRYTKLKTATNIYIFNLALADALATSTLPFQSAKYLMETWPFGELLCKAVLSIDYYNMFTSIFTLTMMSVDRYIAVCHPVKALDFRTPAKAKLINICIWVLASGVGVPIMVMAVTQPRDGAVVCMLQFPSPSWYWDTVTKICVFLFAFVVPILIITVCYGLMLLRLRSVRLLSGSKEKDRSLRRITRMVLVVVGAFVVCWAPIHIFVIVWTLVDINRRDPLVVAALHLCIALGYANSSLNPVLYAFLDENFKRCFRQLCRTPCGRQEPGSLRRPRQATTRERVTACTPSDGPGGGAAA

SMILES | Ke [1] | Ki [2] | Selectivity ratio [3] | Ki (Mu-type opioid receptor) | Ki [6] | Ratio [7] | Ki [8] | Ki [9] | Ki [10] | Selectivity ratio [12] | Max response (Mus musculus [13]) | Max response (Cavia porcellus [14]) | Ke (Cavia porcellus [15]) | Selectivity ratio [16] | Ratio [17] | other results
Oc1ccc2c3c1OC1c4[nH]c5c(Oc6ccccc6)cccc5c4C[C@@]4(O)[C@@H](C2)N(CC2CC2)CC[C@]314 (stereo partly drawn) | 0.25 nM | 18.7 nM | 48 | 34.2 nM | 33.6 nM | 4000 | 56.8 nM | 0.71 nM | 0.61 nM | 47 | – | – | – | – | – | IC50 (Cavia porcellus [4]): 450 nM; IC50 (Mus musculus [5]): 4100 nM; Selectivity ratio [11]: 0.11
Oc1ccc2c3c1OC1c4[nH]c5ccc(-c6ccccc6)cc5c4C[C@@]4(O)[C@@H](C2)N(CC2CC2)CC[C@]314 (stereo partly drawn) | 9.4 nM | 121 nM | 10 | 165 nM | 354 nM | 110 | 186 nM | 15.8 nM | 24.7 nM | 22 | 25% | 0% | 110 nM | 12 | – | –
Oc1ccc2c3c1OC1c4[nH]c5c(OCc6ccccc6)cccc5c4C[C@@]4(O)[C@@H](C2)N(CC2CC2)CC[C@]314 (stereo partly drawn) | 1.7 nM | 73.3 nM | 51 | 159 nM | 258 nM | 610 | 112 nM | 3.1 nM | 2.5 nM | 83 | – | – | – | – | – | IC50 (Cavia porcellus [4]): 1700 nM; IC50 (Mus musculus [5]): 9500 nM; Selectivity ratio [11]: 0.18
Oc1ccc2c3c1OC1c4[nH]c5cccc(OCc6ccccc6)c5c4C[C@@]4(O)[C@@H](C2)N(CC2CC2)CC[C@]314 (stereo partly drawn) | – | 74.1 nM | 24 | 360 nM | 539 nM | – | 109 nM | 14.8 nM | 17.2 nM | 36 | 70% | 86% | – | – | – | –
Oc1ccc2c3c1OC1c4[nH]c5cccc(Oc6ccccc6)c5c4C[C@@]4(O)[C@@H](C2)N(CC2CC2)CC[C@]314 (stereo partly drawn) | 17 nM | 395 nM | 21 | 1430 nM | 1310 nM | – | 353 nM | 67.9 nM | 114 nM | 19 | 27% | 28% | 590 nM | 35 | 2.7 | –
Oc1ccc2c3c1OC1c4[nH]c5cccc(-c6ccccc6)c5c4C[C@@]4(O)[C@@H](C2)N(CC2CC2)CC[C@]314 (stereo partly drawn) | 66 nM | 284 nM | 29 | 1510 nM | 2970 nM | 16 | 435 nM | 52.4 nM | 127 nM | 57 | 22% | 0% | 710 nM | 11 | 2.4 | –
Oc1ccc2c3c1OC1c4[nH]c5ccc(OCc6ccccc6)cc5c4C[C@@]4(O)[C@@H](C2)N(CC2CC2)CC[C@]314 (stereo partly drawn) | 4.8 nM | 14.9 nM | 18 | 81 nM | 82.1 nM | 210 | 85.8 nM | 4.4 nM | 1.7 nM | 19 | 35% | 24% | 560 nM | 117 | 2.8 | –
Oc1ccc2c3c1OC1c4[nH]c5ccc(/C=C/c6ccccn6)cc5c4C[C@@]4(O)[C@@H](C2)N(CC2CC2)CC[C@]314 (stereo partly drawn) | – | 17.4 nM | 21 | 76 nM | 20.1 nM | – | 21.4 nM | 3.7 nM | 4 nM | 5 | – | – | – | – | – | IC50 (Cavia porcellus [4]): 2600 nM; IC50 (Mus musculus [5]): 220 nM; Ratio [18]: Agonist; Selectivity ratio [11]: 12; Ratio [19]: Agonist
Oc1ccc2c3c1OC1c4[nH]c5cc(OCc6ccccc6)ccc5c4C[C@@]4(O)[C@@H](C2)N(CC2CC2)CC[C@]314 (stereo partly drawn) | – | 201 nM | 101 | 676 nM | 470 nM | 260 | 461 nM | 6.7 nM | 6.3 nM | 70 | 25% | 0% | – | – | – | Ke (Mus musculus [20]): 3.9 nM
Oc1ccc2c3c1OC1c4[nH]c5c(-c6ccccc6)cccc5c4C[C@@]4(O)[C@@H](C2)N(CC2CC2)CC[C@]314 (stereo partly drawn) | – | 51.4 nM | 59 | 124 nM | 312 nM | – | 89.9 nM | 2.1 nM | 0.46 nM | 149 | 35% | 37% | 310 nM | 172 | 4.2 | Ke [21]: 1.8 nM
Oc1ccc2c3c1OC1c4[nH]c5ccc(Oc6ccccc6)cc5c4C[C@@]4(O)[C@@H](C2)N(CC2CC2)CC[C@]314 (stereo partly drawn) | 11 nM | 204 nM | 16 | 292 nM | 75.2 nM | 93 | 199 nM | 17.9 nM | 4.9 nM | 4 | 11% | 8% | 770 nM | 70 | – | –
Oc1ccc2c3c1O[C@H]1c4[nH]c5ccccc5c4C[C@@]4(O)[C@@H](C2)N(CC2CC2)CC[C@]314 [NALTRINDOLE] | 0.49 nM | 12.3 nM | – | – | 34.1 nM | – | 19.9 nM | 0.29 nM | 0.24 nM | – | 16% | 18% | 43 nM | – | – | –
Oc1ccc2c3c1OC1c4[nH]c5cc(-c6ccccc6)ccc5c4C[C@@]4(O)[C@@H](C2)N(CC2CC2)CC[C@]314 (stereo partly drawn) | 21 nM | 299 nM | 71 | 1280 nM | 632 nM | 49 | 660 nM | 18 nM | 14.2 nM | 35 | 36% | 2% | – | – | – | –
